Measurements: the RNAGym collection of RNA variant scans (doi:10.1002/anie.201605470)

B1: Osa-1-4 twister ribozyme (parent)
chain: CCGCCUAACACUGCCAAUGCCGGUCCCAAGCCCGGAUAAAAGUGGAGGGGGCGG

Variants of: B1
Assay: self-cleavage, relative activity (ratio to wild type); higher = more cleavage; co-transcriptional
How it was run: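 A DNA template was synthesised for a 54-nucleotide twister ribozyme from Oryza sativa, with 97 % wild-type base and 1 % of each other base at each of the 48 positions downstream of the cleavage site. The ribozyme cleaved itself co-transcriptionally during 2 h of in vitro transcription at 37 °C. Reverse transcription with a template-switching oligonucleotide, PCR amplification and deep sequencing followed, and cleavage status came from reads with or without upstream sequence. Relative activity is the fraction cleaved normalised to wild type.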

Variant	self-cleavage
G42U G48C	0.03
G42U G48A	0.03
G42U G48U	0.03
G42U G45C	0.03
G42U G45U	0.04
G42U G45A	0.05
A41U G19U	0.35
A41U G19A	0.94
A41U G19C	0.24
G44A U24G	0.03
G44A U24C	0.08
G44A U24A	0.06
A41U C11G	0.45
A41U C11U	0.9
A41U C11A	0.79
A41U C14A	0.13
A41U C14G	0.3
A41U C14U	0.7
G42U U12G	0.06
G42U U12C	0.05
G42U U12A	0.06
A41G U24G	0.04
A41G U24A	0.07
A41G U24C	0.07

Variant	self-cleavage
G44A U12A	0.65
G44A U12G	0.28
G44A U12C	0.68
G44C G51A	0.67
G44C G51C	0.07
G44C G51U	0.16
A41U C20U	0.95
A41U C20G	0.19
A41U C20A	0.85
A41U A7U	0.11
A41U A7G	0.31
A41U A7C	0.03
G42U U37C	0.11
G42U U37G	0.15
G42U U37A	0.09
G42C U18A	0.23
G42C U18G	0.32
G42C U18C	0.21
A41U G49C	0.07
A41U G49U	0.13
A41U G49A	0.14
G42A G48C	0.06
G42A G48A	0.06
G42A G48U	0.05

Variant	self-cleavage
G44C G48A	0.08
G44C G48C	0.08
G44C G48U	0.07
G44C G50U	1
G44C G50C	0.81
G44C G50A	0.5
G44A U18G	0.63
G44A U18C	0.83
G44A U18A	0.84
G44C	0.98
G44A	0.97
A41U C31G	0.13
A41U C31A	0.04
A41U C31U	0.94
G42A U12A	0.15
G42A U12C	0.1
G42A U12G	0.09
G42U U18G	0.28
G42U U18A	0.29
G42U U18C	0.23
A41U G34C	0.47
A41U G34A	0.82
A41U G34U	0.74
G42A G49A	0.07

Variant	self-cleavage
G42A G49U	0.06
G42A G49C	0.07
A41U A8U	0.25
A41U A8C	0.07
A41U A8G	0.41
G44A G49C	0.06
G44A G49U	0.07
G44A G49A	0.07
G42U G50U	0.12
G42U G50C	0.1
G42U G50A	0.32
A41U U18C	0.93
A41U U18A	0.92
A41U U18G	0.86
A41U G47U	0.25
A41U G47C	0.11
A41U G47A	0.27
A41G U43C	0.13
A41G U43A	0.21
A41G U43G	0.16
A41U C26U	0.93
A41U C26G	0.11
A41U C26A	0.06
A41U G53C	0.11

Variant	self-cleavage
A41U G53U	0.36
A41U G53A	0.89
G42C U43G	0.09
G42C U43C	0.11
G42C U43A	0.1
A41U G44A	0.88
A41U G44C	0.98
A41U G44U	0.87
G42A G45U	0.05
G42A G45C	0.05
G42A G45A	0.08
A41U	1.02
A41G U37G	0.87
A41G U37C	0.59
A41G U37A	0.86
G42A G51U	0.1
G42A G51A	0.28
G42A G51C	0.06
G42U G51U	0.07
G42U G51A	0.1
G42U G51C	0.04
G42C G45U	0.05
G42C G45A	0.06
G42C G45C	0.06

Variant	self-cleavage
G44A G54U	0.94
G44A G54C	0.93
G44A G54A	0.92
G42A G50A	0.45
G42A G50U	0.83
G42A G50C	0.64
U43A	0.93
U43C	0.64
U43G	0.67
G44A U43A	0.88
G44A U43C	0.1
G44A U43G	0.67
G42C U37A	0.21
G42C U37G	0.39
G42C U37C	0.34
G42A U37C	0.88
G42A U37A	0.51
G42A U37G	0.89
A41U G35U	0.87
A41U G35A	0.83
A41U G35C	0.77
A41G G53C	0.08
A41G G53A	0.61
A41G G53U	0.25

Variant	self-cleavage
A41U G30A	0.06
A41U G30U	0.04
A41U G30C	0.04
A41G G54C	0.8
A41G G54U	0.82
A41G G54A	0.81
A41G U12G	0.21
A41G U12C	0.78
A41G U12A	0.87
A41G U18C	0.74
A41G U18A	0.77
A41G U18G	0.83
G42A U18A	0.71
G42A U18G	0.66
G42A U18C	0.44
G42U G47A	0.05
G42U G47C	0.02
G42U G47U	0.03
G44A G51C	0.08
G44A G51A	0.79
G44A G51U	0.28
A41U G42U	0.15
A41U G42C	0.2
A41U G42A	0.35

Variant	self-cleavage
A41U U24G	0.02
A41U U24A	0.22
A41U U24C	0.27
G44A G48U	0.06
G44A G48C	0.06
G44A G48A	0.07
A41U G23A	0.62
A41U G23U	0.09
A41U G23C	0.08
G42C G48C	0.07
G42C G48U	0.04
G42C G48A	0.05
G42A G44C	0.57
G42A G44A	0.5
G42A G44U	0.31
G44C G45C	0.08
G44C G45A	0.14
G44C G45U	0.07
G42C G49A	0.06
G42C G49U	0.05
G42C G49C	0.07
G44A G45A	0.16
G44A G45C	0.07
G44A G45U	0.07

Variant	self-cleavage
A41U G50A	0.6
A41U G50U	1.03
A41U G50C	0.99
G42C G44U	0.11
G42C G44A	0.24
G42C G44C	0.19
G44C G47U	0.16
G44C G47C	0.11
G44C G47A	0.19
A41U U37C	1.03
A41U U37G	1.02
A41U U37A	0.98
A41U G51U	0.26
A41U G51C	0.1
A41U G51A	0.59
A41U C21A	0.87
A41U C21G	0.1
A41U C21U	1
G44A U37A	0.7
G44A U37C	1.01
G44A U37G	1
A41U C32U	0.17
A41U C32G	0.18
A41U C32A	0.1

Variant	self-cleavage
G42U G44C	0.26
G42U G44A	0.35
G42U G44U	0.15
A41U C9A	0.42
A41U C9G	0.79
A41U C9U	0.78
A41U G22A	1
A41U G22C	0.1
A41U G22U	0.85
A41G G50C	0.77
A41G G50U	0.91
A41U C33U	0.81
A41U C33A	0.14
A41U C33G	0.1
G42A G54A	0.76
G42A G54U	0.8
G42A G54C	0.82
G42C U24G	0.02
G42C U24C	0.05
G42C U24A	0.05
G42A G53U	0.19
G42A G53A	0.58
G42A G53C	0.1
G42U G54A	0.14

Variant	self-cleavage
G42U G54C	0.15
G42U G54U	0.37
A41U C25U	0.91
A41U C25A	0.1
A41U C25G	0.11
G42U G49A	0.04
G42U G49U	0.04
G42U G49C	0.03
G44A G47U	0.12
G44A G47C	0.09
G44A G47A	0.13
A41U A46G	0.07
A41U A46C	0.06
A41U A46U	0.09
G44A G53U	0.47
G44A G53C	0.1
G44A G53A	0.83
G42C G47A	0.06
G42C G47U	0.06
G42C G47C	0.06
G44C G53C	0.09
G44C G53A	0.81
A41U G54C	0.93
A41U G54U	0.99

Variant	self-cleavage
A41U G54A	0.98
G42U U24C	0.03
G42U U24G	0.02
G42U U24A	0.03
G42A	0.84
G42C	0.4
G42U	0.14
A41U G13U	0.03
A41U G13C	0.03
A41U G13A	0.14
G42C U12G	0.06
G42C U12A	0.09
G42C U12C	0.08
G42A U43A	0.16
G42A U43G	0.16
G42A U43C	0.11
G42C G51A	0.08
G42C G51C	0.06
G42C G51U	0.06
A41G G51C	0.09
A41G G51U	0.12
A41G G51A	0.41
G42A U24G	0.03
G42A U24C	0.06

Variant	self-cleavage
G42A U24A	0.05
G42A G47U	0.07
G42A G47A	0.08
G42A G47C	0.07
G42C G53U	0.08
G42C G53A	0.14
G42C G53C	0.07
A41U G45C	0.06
A41U G45U	0.12
A41U G45A	0.25
G42U U43A	0.08
G42U U43G	0.09
G42U U43C	0.09
G44A G50A	0.71
G44A G50U	0.97
G44A G50C	0.91
A41U C27A	0.18
A41U C27U	0.16
A41U C27G	0.08
G42C G50C	0.15
G42C G50U	0.32
G42C G50A	0.14
A41U C15A	0.26
A41U C15U	0.56

Variant	self-cleavage
A41U C15G	0.64
A41U U12G	0.69
A41U U12A	1.05
A41U U12C	0.91
G42C G54C	0.3
G42C G54A	0.26
G42C G54U	0.43
A41U C52A	1.02
A41U C52G	1.05
A41U C52U	1.04
G42U G53C	0.05
G42U G53A	0.1
G42U G53U	0.08
A41U G48U	0.07
A41U G48C	0.1
A41U G48A	0.09
G44C G49U	0.1
G44C G49A	0.11
G44C G49C	0.07
A41U U43A	0.81
A41U U43C	0.33
A41U U43G	0.32
